Compounds with a hit are over-represented: about 1.4% of the library has one in this group of screens.
GSTO1 counter: blocks human GSTO1 in RBBP9 counter-screen; inhibition, % at 5.96 µM; P78417; 300,000 tested, 1.1% active; recombinant GSTO1, activity-based probe fluorescence polarization;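 active means inhibition above the campaign mean inhibition plus 3 SD, cut at about 35% in these data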
CTSL1 counter: counter-screen for PFM18AAP inhibitors: inhibitors of F. hepatica cathepsin L1 | recombinant F. hepatica cathepsin L1, Z-Leu-Arg-MCA fluorescence | inhibition, % at 5.96 µM | 300,000 tested, 0.49% active | AID 1906;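 active means inhibition above the mean of all tested compounds plus 3 SD, set per screening campaign, cut at about 17% in these data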
PAD4 FP inh: blocks human protein arginine deiminase 4 | Q9UM07 | recombinant PAD4, RCA probe fluorescence polarization | inhibition, % at 6.36 µM | 330,000 tested, 0.41% active | AID 485272;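 active means percent inhibition above a cutoff equal to the mean of all tested compounds plus 3 SD, cut at about 15% in these data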
Target sequence (Q9UM07 whole entry, looked up): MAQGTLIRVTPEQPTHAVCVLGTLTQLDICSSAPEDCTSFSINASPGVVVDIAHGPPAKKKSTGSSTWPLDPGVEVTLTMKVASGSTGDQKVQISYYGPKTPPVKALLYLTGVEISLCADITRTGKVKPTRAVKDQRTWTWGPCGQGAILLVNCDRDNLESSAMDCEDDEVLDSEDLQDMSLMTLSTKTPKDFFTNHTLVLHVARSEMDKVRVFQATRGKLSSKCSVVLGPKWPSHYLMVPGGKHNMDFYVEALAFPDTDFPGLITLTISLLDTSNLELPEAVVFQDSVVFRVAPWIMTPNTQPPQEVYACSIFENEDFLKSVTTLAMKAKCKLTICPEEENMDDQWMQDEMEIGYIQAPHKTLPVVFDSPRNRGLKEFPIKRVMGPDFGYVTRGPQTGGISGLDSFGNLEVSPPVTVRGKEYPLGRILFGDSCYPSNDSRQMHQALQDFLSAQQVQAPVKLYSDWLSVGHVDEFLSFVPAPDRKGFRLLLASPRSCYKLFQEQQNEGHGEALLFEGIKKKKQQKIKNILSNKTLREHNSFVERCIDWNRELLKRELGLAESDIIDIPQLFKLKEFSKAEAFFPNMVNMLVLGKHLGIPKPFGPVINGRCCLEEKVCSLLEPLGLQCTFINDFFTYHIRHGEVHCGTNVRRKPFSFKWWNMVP
TDP2 inh: blocks human TDP2 phosphodiesterase activity | 370,000 tested, 0.34% active | O95551 | inhibition, % at 12.8 µM | AID 720702 | recombinant TDP2, T5PNP hydrolysis, p-nitrophenol absorbance 415 nm;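 active means inhibition above the mean of all tested compounds plus 3 SD, set per campaign, cut at about 25% in these data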
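Material: recombinant human TDP2; quantity: TDP2 enzyme at 120 nM final; medium: Tris-HCl pH 7.5 with MgCl2; compound: single concentration, 12.8 µM nominal, with 1% DMSO; incubation: 2 h enzyme incubation at 37 °C; signal: epi absorbance; measure: percent inhibition; benchmarks: high control without enzyme, low control DMSO plus TDP2; repeats: singlicate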
Each line names hits and unclear results; the compound was inactive in the other large screens.

O=C(NCc1ccco1)/C(=C/C=C/c1ccccc1)NC(=O)c1ccco1	CTSL1 counter 27.0
COc1ccc(N2C(=O)C(C)(C)C2c2c(O)ccc3ccccc23)cc1 (stereo unspecified)	CTSL1 counter 16.9
O=C(Nc1ccc2nc(-c3ccco3)c(-c3ccco3)nc2c1)N1CCCCCC1	GSTO1 counter 60 (no result: TDP2 inh)
CC(C(=O)NCC1CCCCC1)N1CCN(S(=O)(=O)/C=C/c2ccccc2)CC1 (stereo unspecified)	GSTO1 counter 35
COc1cc(CNCCNC(=O)c2cccs2)cc(OC)c1OC	TDP2 inh 28.2
O=C1/C(=C/c2ccncc2)SC(=S)N1Nc1ccccc1	GSTO1 counter 36
CC1(C)CC2(CC(c3ccccc3F)c3ccc(O)c(O)c3O2)NC(=S)N1 (stereo unspecified)	GSTO1 counter 44
COc1ccc(C2NN=C(c3c[nH]c4ccccc34)C2O)cc1 (stereo unspecified)	none
CCc1nnc(NC(=O)CSc2ccc(-c3ccco3)nn2)s1	GSTO1 counter 36
CCOc1ccccc1NC(=O)c1oc2ccccc2c1NC(=O)C1CCCO1 (stereo unspecified)	CTSL1 counter 18.1
O=C(Nc1ccc(C(F)(F)F)cc1)OC1CC2CC1[C@H]1CCCCN1C2 (stereo partly specified)	none (no result: GSTO1 counter, CTSL1 counter, PAD4 FP inh)
O=C(COCc1ccccc1)N1CC[C@H]2[C@H](CCCN2Cc2ccccc2)C1	none (no result: GSTO1 counter, CTSL1 counter, PAD4 FP inh)
COc1ccccc1C(=O)Nc1ccccc1SC(=O)c1ccccc1OC	PAD4 FP inh 80
CC1(C)C(=O)N(c2ccccc2)C1c1ccccc1O (stereo unspecified)	none
CC(C)(C)CSc1nnc(-c2cccnc2)n1Cc1ccccc1	none (no result: GSTO1 counter, CTSL1 counter, PAD4 FP inh)
COc1ccccc1C=NNC(=O)NN=Cc1ccccc1OC	none (no result: GSTO1 counter, CTSL1 counter, PAD4 FP inh)
Cc1ccc(C(=O)c2ccccc2C(=O)OCC(=O)NCCc2ccc(Cl)cc2Cl)cc1	none
CC(C)(C)c1ccc(-c2csc(N3CCC(C(N)=O)CC3)n2)cc1	none (no result: GSTO1 counter, CTSL1 counter, PAD4 FP inh)
C=CCOC/C=C/C#CCN(Cc1ccc(OC)cc1OC)C(=O)Nc1ccccc1	none (no result: GSTO1 counter, CTSL1 counter, PAD4 FP inh)
ClCc1csc(-c2ccccc2Cl)n1	GSTO1 counter 94
COc1ccc(-c2oc(NC(=O)CSc3nncn3C)c(C#N)c2-c2ccc(OC)cc2)cc1	CTSL1 counter 30
C/C(=N\N=C(/N)SC1CC(=O)N(c2ccc(Cl)cc2)C1=O)c1cccs1 (stereo unspecified)	GSTO1 counter 36.3
CC(C)(C)OC(=O)N[C@@H](Cc1ccccc1)c1nnc(SCC(=O)O)o1	CTSL1 counter 29
CN(C)NC(=S)NC(=O)C12CC3CC(CC(C3)C1)C2	none
Cc1ccc(CN2CCCCC(NC(=O)c3ccccc3)C2=O)cc1 (stereo unspecified)	none (no result: GSTO1 counter, CTSL1 counter, PAD4 FP inh)
COC(=O)c1cccc(N2C(=O)C[C@](Sc3ccc(OC)cc3)(C(=O)N3CCOCC3)[C@H]2c2ccc(OC)cc2)c1	none (no result: GSTO1 counter, CTSL1 counter, PAD4 FP inh)
CCCCOCCCNS(=O)(=O)c1ccccc1	none
COC(=O)[C@]12C[C@H](CC(=O)N3CCSCC3)C(=O)N(Cc3cccc4ccccc34)C1=C[C@H](C(C)(C)C)O[C@@H]2C	none (no result: GSTO1 counter, CTSL1 counter, PAD4 FP inh)
O=C(CCl)Nc1ccc(Oc2cnc3ccccc3n2)cc1	GSTO1 counter 86, CTSL1 counter 23
CC(=O)c1cccc(Nc2nc(N3CCOCC3)nc(N3CCOCC3)n2)c1	none
Cc1nc(N2N=C(c3ccc(Cl)cc3)CC2c2ccco2)sc1C(=O)N(C)C (stereo unspecified)	CTSL1 counter 25
Cc1ccc(-n2c(C)cc(/C=C3\NC(=O)NC3=O)c2C)c(C)c1	CTSL1 counter 17
Cn1c(=O)oc2cc(S(=O)(=O)NCCc3ccccc3)ccc21	GSTO1 counter 35.0
CC(=O)c1ccc(N2CCN(C(=O)c3ccc(Cn4c(=S)[nH]c5ccc(N6CCOCC6)cc5c4=O)cc3)CC2)cc1	GSTO1 counter 34.9
O=C(NCS(=O)(=O)c1ccccc1)c1ccccc1	CTSL1 counter 29.8
CC(C)(C)c1ccc(OCCCNC2CCCC2)cc1	none
CCn1c(SCC(=O)NNC(=S)Nc2ccc(C)cc2)nnc1-c1ccc(Cl)cc1	GSTO1 counter 35
CCOC(=O)[C@]12CCCC=C1N(CCCOC)C(=O)[C@@H]2CC(=O)N1CCC(c2ccccc2)CC1	none (no result: GSTO1 counter, CTSL1 counter, PAD4 FP inh)
CC(C)[C@H](NC(=O)CC1CCCC1)C(=O)N1CCC[C@H]1C(=O)NCCc1ccccc1Cl	none (no result: GSTO1 counter, CTSL1 counter, PAD4 FP inh)
Cc1ccccc1CS(=O)(=O)c1nnc([C@H](Cc2ccccc2)NC(=O)OC(C)(C)C)o1	CTSL1 counter 29
Cc1nnc(NC(=O)CSc2ccc(-c3ccco3)nn2)s1	GSTO1 counter 54
CCOc1ccc(-n2c(COc3ccccc3)nnc2SCC(=O)Nc2ccc(OCc3ccccc3)cc2)cc1	none (no result: GSTO1 counter, CTSL1 counter, PAD4 FP inh)
CCCCn1c(SCC(N)=O)nc2c(sc3ccccc32)c1=O	GSTO1 counter 50
c1ccc2[nH]c(COCc3nc4ccccc4[nH]3)nc2c1	none (no result: GSTO1 counter, CTSL1 counter, PAD4 FP inh)
NC(=S)N/N=C/c1ccc(-c2cccc([N+](=O)[O-])c2)o1	CTSL1 counter 25
Cc1ccc(-n2nc(C)c(NC(=O)CCl)c2C)cc1	GSTO1 counter 84
CCOC(=O)/C(C#N)=N\Nc1cc(Cl)ccc1OC	CTSL1 counter 32
N#CC1=C(N)C(C#N)(C#N)[C@H](c2ccncc2)[C@H]2CN(C(=O)OCc3ccccc3)CC=C12	CTSL1 counter 19
O=C1C(Cl)=C(N2CCCCC2)C(=O)N1c1ccccc1	CTSL1 counter 54
COC(=O)C1=C(C)N(Cc2cccc(C(F)(F)F)c2)C(=NCc2ccc3c(c2)OCO3)NC1c1ccc(F)cc1 (stereo unspecified)	none (no result: GSTO1 counter, CTSL1 counter, PAD4 FP inh)
COc1cc(C(=O)Nc2ccccn2)cc(OC)c1OC	CTSL1 counter 18
Oc1oc(-c2ccccc2)nc1C=Nc1cccc2ccccc12	none
CC(C)C[C@H]1CN=C(Nc2ccccc2)N1CC1CCCCCC1	CTSL1 counter 19.6
C[C@H](NC(=O)c1ccccc1Cl)C(=O)OC(C(=O)Nc1cc(C(F)(F)F)ccc1Cl)c1ccccc1 (stereo partly specified)	none
Fc1cccc(Cl)c1CNc1ccc(N2CCCC2)cc1	GSTO1 counter 37
NC(=S)N/N=C/c1cc([N+](=O)[O-])ccc1OCCOc1ccccc1	CTSL1 counter 81
COc1ccc2c(c1)C(=O)C(=O)N2CCS(=O)(=O)c1ccccc1	none
CC(=O)N1N=C(c2ccc(Cl)cc2)CC1c1ccco1 (stereo unspecified)	none
O=[N+]([O-])c1ccc(Cl)cc1Sc1nc2ccccc2o1	none
CCCCOc1ccc(S(=O)(=O)N2CCCCC2)cc1	none
O=C(NCCc1ccccc1)c1ccc2nc(-c3ccco3)c(-c3ccco3)nc2c1	GSTO1 counter 46 (no result: TDP2 inh)
CC(=O)Nc1ccc(C(=O)/C=C/c2ccco2)cc1	CTSL1 counter 22.4
O=C(O)c1cc(-c2ccc(/C=c3\sc4nc5ccc(Br)cc5n4c3=O)o2)ccc1Cl	GSTO1 counter 41 (no result: TDP2 inh)
CCOc1cc(N2CCOCC2)c(OCC)cc1NC(C)C(=O)N1CCN(CC)CC1 (stereo unspecified)	TDP2 inh 45.2 (no result: GSTO1 counter, CTSL1 counter, PAD4 FP inh)
Cc1nn(C)c(C)c1N1C(=O)c2cccc3c(N)ccc(c23)C1=O	PAD4 FP inh 31.2

Compound activity as filed in PubChem BioAssay.
